Experimental data taken from ChEMBL document CHEMBL1250442, “Inhibiting gene expression at transcription start sites in chromosomal DNA with antigene RNAs” (Nat Chem Biol, 2005).
Calls of active or inactive are those of the source. No cut-off for these calls is given here.

What was measured:
T47D [1] = experiment: Inhibition of PR-A gene expression in human T47D cells at 25 nM by syber green assay in presence of 10 nM estradiol; type: functional, cell-based
T47D [2] = experiment: Effect of DNA methylation at (+379) CpG site near PR-B transcription start site (-9) in human T47D cells by sodium bisulfite sequencing analysis; type: functional, cell-based
Summary of the method: (§1)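 T47D cells grown in RPMI-1640 with 10% FBS, 0.5% NEAA, insulin and P/S at 37 °C, 5% CO2. They were plated at 80,000 cells/well 2 days before lipid transfection with 25 nM or 100 nM duplex, with medium changed at 24 h. Cells were harvested 5 days post-transfection. 100 ng bisulfite-treated DNA was PCR-amplified, and products were TA-cloned. 5–15 colonies per plate were sequenced.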

T47D [3] = experiment: Effect of DNA methylation at (+398) CpG site near PR-B transcription start site (-9) in human T47D cells by sodium bisulfite sequencing analysis; type: functional, cell-based; summary of the method: as §1
T47D [4] = experiment: Effect of DNA methylation at (+125) CpG site near PR-B transcription start site (-9) in human T47D cells by sodium bisulfite sequencing analysis; type: functional, cell-based; summary of the method: as §1
T47D [5] = experiment: Inhibition of PR-A gene expression in human T47D cells by syber green assay; type: functional, cell-based
Summary of the method: (§2)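 T47D cells plated at 80,000/well without antibiotics two days before Oligofectamine transfection with agRNA duplex (25 or 100 nM final); medium changed at 24 h, harvest day 5 unless stated otherwise. TRIzol total RNA; PR mRNA by real-time PCR with SYBR Green: 50 °C 2 min, 95 °C 10 min, 40 cycles 95 °C 15 s/60 °C 1 min.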

T47D [6] = experiment: Inhibition of PR-A gene expression in human T47D cells at 25 nM in presence of 4 uM of 5-aza-Dc
T47D [7] = experiment: Effect of DNA methylation at (+162) CpG site near PR-B transcription start site (-9) in human T47D cells by sodium bisulfite sequencing analysis; type: functional, cell-based; summary of the method: as §1
T47D [8] = experiment: Effect of DNA methylation at (+267) CpG site near PR-B transcription start site (-9) in human T47D cells by sodium bisulfite sequencing analysis; type: functional, cell-based; summary of the method: as §1
T47D [9] = experiment: Inhibition of PR-B mRNA gene expression in human T47D cells at 100 nM by syber green assay; type: functional
Summary of the method: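 T47D cells in RPMI-1640 with 10% FBS, NEAA, insulin, 37 °C, 5% CO2. Plated two days before transfection without antibiotics. Oligofectamine-mediated duplex RNA transfection at 100 nM final, medium changed at 24 h, harvest five days post-transfection. Total RNA extracted with TRIzol. hPR mRNA quantified by SYBR Green qPCR: 50 °C 2 min, 95 °C 10 min, then 40 cycles of 95 °C 15 s / 60 °C 1 min.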

T47D [10] = experiment: Effect of DNA methylation at (+45) CpG site near PR-B transcription start site (-9) in human T47D cells by sodium bisulfite sequencing analysis; type: functional, cell-based
Summary of the method: (§3)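 T47D cells (RPMI-1640, 10% FBS, NEAA, insulin; 37 °C, 5% CO2) transfected with agRNA duplexes via Oligofectamine, medium changed at 24 h. Genomic DNA bisulphite-treated, regions around AR and hPR-B start sites PCR-amplified (HotStarTaq, 100 ng treated DNA), gel-purified, TOPO TA cloned; 5–15 colonies per plate miniprepped and sequenced.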

T47D [11] = experiment: Effect of DNA methylation at (+356) CpG site near PR-B transcription start site (-9) in human T47D cells by sodium bisulfite sequencing analysis; type: functional, cell-based; summary of the method: as §1
T47D [12] = experiment: Inhibition of PR-B gene expression in human T47D cells at 25 nM by syber green assay in presence of 10 nM estradiol; type: functional, cell-based
T47D [13] = experiment: Effect of DNA methylation at (+166) CpG site near PR-B transcription start site (-9) in human T47D cells by sodium bisulfite sequencing analysis; type: functional, cell-based; summary of the method: as §1
T47D [14] = experiment: Inhibition of PR-B gene expression in human T47D cells at 25 nM by syber green assay; type: functional; summary of the method: as §2
T47D [15] = experiment: Effect of DNA methylation at (+353) CpG site near PR-B transcription start site (-9) in human T47D cells by sodium bisulfite sequencing analysis; type: functional, cell-based; summary of the method: as §1
T47D [16] = experiment: Effect of DNA methylation at (+319) CpG site near PR-B transcription start site (-9) in human T47D cells by sodium bisulfite sequencing analysis; type: functional, cell-based; summary of the method: as §1
T47D [17] = experiment: Effect of DNA methylation at (-46) CpG site near PR-B transcription start site (-9) in human T47D cells by sodium bisulfite sequencing analysis; type: functional, cell-based; summary of the method: as §3
T47D [18] = experiment: Effect of DNA methylation at (-112) CpG site near PR-B transcription start site (-9) in human T47D cells by sodium bisulfite sequencing analysis; type: functional, cell-based; summary of the method: as §3
T47D [19] = experiment: Effect of DNA methylation at (+149) CpG site near PR-B transcription start site (-9) in human T47D cells by sodium bisulfite sequencing analysis; type: functional, cell-based; summary of the method: as §1
T47D [20] = experiment: Inhibition of PR-B gene expression in human T47D cells at 25 nM in presence of 4 uM of 5-aza-Dc
T47D [21] = experiment: Effect of DNA methylation at (+362) CpG site near PR-B transcription start site (-9) in human T47D cells by sodium bisulfite sequencing analysis; type: functional, cell-based; summary of the method: as §1
T47D [22] = experiment: Effect of DNA methylation at (-75) CpG site near PR-B transcription start site (-9) in human T47D cells by sodium bisulfite sequencing analysis; type: functional, cell-based; summary of the method: as §3
T47D [23] = experiment: Inhibition of PR-A gene expression in human T47D cells harboring inactive DNA methyltransferase-1 at 25 nM by syber green assay; type: functional, cell-based
T47D [24] = experiment: Effect of DNA methylation at (+41) CpG site near PR-B transcription start site (-9) in human T47D cells by sodium bisulfite sequencing analysis; type: functional, cell-based; summary of the method: as §3
T47D [25] = experiment: Cytotoxicity against human T47D cells assessed as effect on cellular morphology; type: cell-based
T47D [26] = experiment: Effect of DNA methylation at (+295) CpG site near PR-B transcription start site (-9) in human T47D cells by sodium bisulfite sequencing analysis; type: functional, cell-based; summary of the method: as §1
T47D [27] = experiment: Effect of DNA methylation at (+173) CpG site near PR-B transcription start site (-9) in human T47D cells by sodium bisulfite sequencing analysis; type: functional, cell-based; summary of the method: as §1
T47D [28] = experiment: Inhibition of PR-A gene expression in human T47D cells at 25 nM by syber green assay; type: functional; summary of the method: as §2
T47D [29] = experiment: Effect of DNA methylation at (-23) CpG site near PR-B transcription start site (-9) in human T47D cells by sodium bisulfite sequencing analysis; type: functional, cell-based; summary of the method: as §3
T47D [30] = experiment: Effect of DNA methylation at (+20) CpG site near PR-B transcription start site (-9) in human T47D cells by sodium bisulfite sequencing analysis; type: functional, cell-based; summary of the method: as §1
T47D [31] = experiment: Inhibition of PR-A mRNA gene expression in human T47D cells at 100 nM by syber green assay; type: functional; summary of the method: as §2
T47D [32] = experiment: Effect of DNA methylation at (+216) CpG site near PR-B transcription start site (-9) in human T47D cells by sodium bisulfite sequencing analysis; type: functional, cell-based; summary of the method: as §1
T47D [33] = experiment: Inhibition of PR-B gene expression in human T47D cells harboring inactive DNA methyltransferase-1 at 25 nM by syber green assay; type: functional, cell-based
T47D [34] = experiment: Effect of DNA methylation at (+107) CpG site near PR-B transcription start site (-9) in human T47D cells by sodium bisulfite sequencing analysis; type: functional, cell-based; summary of the method: as §1
T47D [35] = experiment: Effect of DNA methylation at (+335) CpG site near PR-B transcription start site (-9) in human T47D cells by sodium bisulfite sequencing analysis; type: functional, cell-based; summary of the method: as §1
T47D [36] = experiment: Effect of DNA methylation at (+112) CpG site near PR-B transcription start site (-9) in human T47D cells by sodium bisulfite sequencing analysis; type: functional, cell-based; summary of the method: as §1
T47D [37] = experiment: Effect of DNA methylation at (+225) CpG site near PR-B transcription start site (-9) in human T47D cells by sodium bisulfite sequencing analysis; type: functional, cell-based; summary of the method: as §1
T47D [38] = experiment: Effect of DNA methylation at (+337) CpG site near PR-B transcription start site (-9) in human T47D cells by sodium bisulfite sequencing analysis; type: functional, cell-based; summary of the method: as §1
T47D [39] = experiment: Effect of DNA methylation at (+190) CpG site near PR-B transcription start site (-9) in human T47D cells by sodium bisulfite sequencing analysis; type: functional, cell-based; summary of the method: as §1
T47D [40] = experiment: Inhibition of PR-B gene expression in human T47D cells by syber green assay; type: functional, cell-based; summary of the method: as §2

SMILES: Cc1cn(CC(=O)N(CCNC(=O)CN(CCNC(=O)CN(CCNC(=O)CN(CCNC(=O)CN(CCNC(=O)CN(CCNC(=O)CN(CCNC(=O)CN(CCNC(=O)CN(CCNC(=O)CN(CCNC(=O)CN(CCNC(=O)CN(CCNC(=O)CN(CCNC(=O)CN(CCNC(=O)CN(CCNC(=O)CN(CCNC(=O)CN(CCNC(=O)CN(CCNC(=O)CN(CCNC(=O)CN(CCNC(=O)CN)C(=O)Cn2ccc(=O)[nH]c2=O)C(=O)Cn2cnc3c(=O)[nH]c(N)nc32)C(=O)Cn2ccc(=O)[nH]c2=O)C(=O)Cn2ccc(N)nc2=O)C(=O)Cn2ccc(=O)[nH]c2=O)C(=O)Cn2cnc3c(=O)[nH]c(N)nc32)C(=O)Cn2cnc3c(=O)[nH]c(N)nc32)C(=O)Cn2ccc(N)nc2=O)C(=O)Cn2ccc(N)nc2=O)C(=O)Cn2cnc3c(N)ncnc32)C(=O)Cn2cnc3c(=O)[nH]c(N)nc32)C(=O)Cn2ccc(=O)[nH]c2=O)C(=O)Cn2ccc(N)nc2=O)C(=O)Cn2ccc(N)nc2=O)C(=O)Cn2cnc3c(N)ncnc32)C(=O)Cn2ccc(N)nc2=O)C(=O)Cn2cnc3c(N)ncnc32)C(=O)Cn2cnc3c(=O)[nH]c(N)nc32)C(=O)Cn2ccc(N)nc2=O)CC(=O)NCCN(CC(=O)NCC(=O)O)C(=O)Cn2cc(C)c(=O)[nH]c2=O)c(=O)[nH]c1=O
- inhibition (T47D [1]): Active
- Activity (T47D [2]): inactive
- Activity (T47D [3]): inactive
- Activity (T47D [4]): inactive
- IC50 (T47D [5]): 2.5 nM
- inhibition (T47D [6]): Active
- Activity (T47D [7]): inactive
- Activity (T47D [8]): inactive
- inhibition at 0.1 µM (T47D [9]): 100%
- Activity (T47D [10]): inactive
- Activity (T47D [11]): inactive
- inhibition (T47D [12]): Active
- Activity (T47D [13]): inactive
- inhibition at 0.025 µM (T47D [14]): 88%
- Activity (T47D [15]): inactive
- Activity (T47D [16]): inactive
- Activity (T47D [17]): inactive
- Activity (T47D [18]): inactive
- Activity (T47D [19]): inactive
- inhibition (T47D [20]): Active
- Activity (T47D [21]): inactive
- Activity (T47D [22]): inactive
- inhibition (T47D [23]): Active
- Activity (T47D [24]): inactive
- Activity (T47D [25]): Non-toxic
- Activity (T47D [26]): inactive
- Activity (T47D [27]): inactive
- inhibition at 0.025 µM (T47D [28]): 79%
- Activity (T47D [29]): inactive
- Activity (T47D [30]): inactive
- inhibition at 0.1 µM (T47D [31]): 95%
- Activity (T47D [32]): inactive
- inhibition (T47D [33]): Active
- Activity (T47D [34]): inactive
- Activity (T47D [35]): inactive
- Activity (T47D [36]): inactive
- Activity (T47D [37]): inactive
- Activity (T47D [38]): inactive
- Activity (T47D [39]): inactive
- IC50 (T47D [40]): 2.5 nM
